Bioassay records as filed in PubChem BioAssay.
A selection: hits, their analogues and other compounds. The true share with any hit is near 1.5%.
LANA-H2B inh: blocks KSHV LANA binding to histone H2A/H2B. Q9QR71. cell-free LANA-H2A/H2B peptide, fluorescence polarization. inhibition, % (no concentration beside the values). 0.6% of 320,000 active; in the data active means inhibition mostly above about 10%, no sharp cut-off; inactive means mostly below about 6.7%
C-LANA FP: KSHV C-LANA DNA binding inhibition. MBP-C-LANA/FAM-LBS DNA binding, fluorescence polarization. inhibition, % at 9 µM. 0.078% of 340,000 active. AID 504423;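 active means highest replicate inhibition at or above 60% at 9 µM, even if other replicates fall short; inactive means all replicates below 60% inhibition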;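 further: 0% = neutral control wells and 100% = 4 µM acridine orange control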
Keap1 Nrf2 FP: Keap1-Nrf2 (human) interaction inhibition; Keap1 Kelch-Nrf2 peptide fluorescence polarization, 1536-well; 0.15% of 340,000 active; Q14145; inhibition, % at 9.4 µM; in the data active means inhibition above about 12%;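 further: human Keap1 Kelch domain with fluorescein labeled Nrf2 9mer peptide probe; 0% = neutral control wells and 100% = peptide positive control; higher means more block of Keap1 binding to Nrf2 peptide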
CAL PDZ FP-1: inhibitors of human CAL PDZ peptide binding | Q9HD26 | purified CAL PDZ, TMR-peptide fluorescence polarization, 1 h | inhibition, % at 24.9 µM | 0.92% of 300,000 active;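 active means mean inhibition of at least 30% with at least half of replicates also reaching 30%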;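 further: 0% = DMSO neutral control and 100% = excess unlabeled competitor peptide PRC23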
CaV13 FRET inh: Primary screen for inhibitors of IQ motif and Ca2+-dependent inactivation inhibitor domain binding in CACNA1D, Förster resonance energy transfer in living cells, … | inhibition, % at 12.3 µM | 0.098% of 340,000 active | HEK cells, CFP/YFP FRET ICDI-IQ, plate reader, 10 min; percent FRET-ratio fall versus neutral wells | AID 743397;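 active means mean replicate inhibition of at least 30% and at least 1% of replicates passing that level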;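 further: 0% = median of the neutral control wells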
CAL PDZ FP-2: blocks peptide binding to human CAL PDZ domain. inhibition, % at 20 µM. 0.02% of 330,000 active. purified CAL PDZ, TMR-peptide fluorescence polarization, 1 h;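 active means highest replicate inhibition of at least 40%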;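 further: plate controls were DMSO neutral control wells for no effect and unlabeled competitor peptide control wells for full effect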
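Control set: unlabelled peptide and DMSO controls / Material: purified CerCALP PDZ construct / Timing: 1 h incubation at room temperature before polarization reading / Doses: 20 µM, one dose / Detection: fluorescence polarization (mP)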
Numbers without * were called inactive; · = not tested or not shown; + = active, no number; ! = not confirmed by another sample.

SMILES	LANA-H2B inh	C-LANA FP	Keap1 Nrf2 FP	CAL PDZ FP-1	CaV13 FRET inh	CAL PDZ FP-2
COc1cc(/C=N/Nc2nc3ccccc3s2)ccc1OC(=O)c1ccccc1F	6	1	0	72*	-19	-2
O=c1cc(CN2CCCCCC2)nc2sccn12	+	4	-6	-7	-1	0
Cc1ccc(NC(=S)Nc2ccc(-c3nnc4n3CCCCC4)cc2)cc1C	·	·	·	·	-4	·
COCCn1c(SCc2ccc(F)cc2)nc2ccccc2c1=O	2	0	-3	+	-2	0
COc1cccc(C(=O)NNC(=S)NC2CCCCC2)c1	·	-1	-4	0	-9	-1
COc1ccc(S(=O)(=O)N2CCC(C(=O)NC3CCCC3)CC2)cc1C	-1	-1	-6	9	-2	-1
Cc1ccc(CN2C(=O)c3ccccc3NC2c2ccccn2)cc1 (centres undefined)	-5	0	-5	58*	4	0
O=C(N=C1SC2CS(=O)(=O)CC2N1c1ccccc1)C1CC1 (centres undefined)	-1	0	-4	-2	-7	-1
C=CCNc1cccc2c1S(=O)(=O)N[C@H](CC(C)C)CO2	·	·	·	·	-7	·
CCCC(=O)Nc1ccc(NC(=O)c2ccccc2Cl)nc1	-1	1	0	41*	-4	·
Cc1ccc(N(CC2=NCCN2)c2cccc(O)c2)cc1	23*!	-1	-3	-3	-6	0
C=C(C)CN(CC)C(=O)CSc1ccc(S(=O)(=O)N2CCN(Cc3ccccc3)CC2)cn1	4	2	-6	69*	-6	-1
NC(=O)c1nn(CC(=O)Nc2cccc(S(=O)(=O)N3CCCCCC3)c2)c(=O)c2ccccc12	+	1	-3	-7	-5	-2
CCOC(=O)C1=C(C(=O)OCC)C2N(Cc3ccc(Br)cc3)c3ccccc3[C@@]23C[C@@H](C(=O)OC)N(S(=O)(=O)c2ccc(Br)cc2)C3=N1 (some centres undefined)	·	·	·	·	-10	·
O=C1CC2c3cc(Br)ccc3CCN2C(=O)CN1Cc1ccccc1 (centres undefined)	·	·	·	·	-4	·
CC(C)CCNC(=O)c1onc(CSc2nc3ccccc3[nH]2)c1C(=O)NCCC(C)C	-1	-1	-1	7	-5	0
CCc1oc2ccccc2c1C(=O)c1cc(Br)c(O)c(Br)c1	22*!	9	-2	-3	-5	-1
COCc1[nH]nc2c1C(c1ccccc1)NC2=O (centres undefined)	·	·	·	·	-6	·
COC(=O)c1cc2c(c3c4cc(OC)ccc4n(S(=O)(=O)c4ccc(F)cc4)c13)C(=O)N(C)C2	·	·	·	·	-4	·
COC(=O)c1ccc(NC(=O)Cn2nc(C)cc2C)cc1	-2	0	-6	-2	-6	-1
COc1cccc(OC)c1C(=O)N1CCN(Cc2ccc3c(c2)OCO3)CC1	6	-1	-2	·	·	0
O=C(CSc1nnnn1-c1ccccc1)c1ccc(O)cc1O	0	-2	5	43*	5	-2
CCOn1c(=O)c(-c2cc3ccccc3o2)[n+]([O-])c2ccccc21	-1	-3	4	-1	·	-2
COc1ccc(-c2sc3cc(OC)c(OC)cc3c2-c2ccc(O)cc2)cc1	+	1	0	-6	-5	-1
O=C(c1ccc(C(F)(F)F)cc1)C1CCCN(C(=O)Cn2cnnn2)C1 (centres undefined)	2	0	1	0	-7	-3
CC(=O)c1sc(NC(=O)CN2C(=O)NC3(CCCC3)C2=O)nc1-c1ccccc1	18*	1	-5	-6	-14	-1
CCCOC(=O)NC(CC)COC(=O)Nc1cc(C)ccc1C (centres undefined)	46*	1	-8	-3	·	-1
CCCn1nnc(NC(=O)c2ccc3c(c2)OCO3)n1	1	1	1	103*	-5	-1
Cc1cc(C)nc(N2CCCC(C(=O)NCc3cccc(C(F)(F)F)c3)C2)n1 (centres undefined)	2	1	3	0	-8	0
